Bioassay records as filed in PubChem BioAssay.
Hits are enriched below; roughly 3.4% of the tested compounds scored in any of these assays.
m5-HT2A agonist = agonists of mouse serotonin 5-HT2A receptor (HTR2A); AID 624169; 360,000 compounds, 0.66% hits; P35363; activation, % at 7.6 µM; CHO-K1 mHTR2A beta-arrestin complementation, luminescence; percent of 30 µM serotonin response;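 active = activation above a run cutoff, the mean activation of all tested compounds plus 3 SD, cut at about 14% in these data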;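 also: 0% = plate median of compound wells and 100% = 30 µM serotonin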
MC4R antagonist = antagonists of human melanocortin 4 receptor (MC4R) | 360,000 compounds, 0.48% hits | P32245 | inhibition, % at 6.5 µM | MC4R-expressing cells, MTII-stimulated cAMP, LANCE TR-FRET;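 active = inhibition above its plate's cutoff, the mean of tested wells on that plate plus 3 SD, cut at about 29% in these data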;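 also: 0% = Melanotan II alone and 100% = Melanotan II plus saturating MCL0020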
Target sequence (P32245 whole entry, looked up): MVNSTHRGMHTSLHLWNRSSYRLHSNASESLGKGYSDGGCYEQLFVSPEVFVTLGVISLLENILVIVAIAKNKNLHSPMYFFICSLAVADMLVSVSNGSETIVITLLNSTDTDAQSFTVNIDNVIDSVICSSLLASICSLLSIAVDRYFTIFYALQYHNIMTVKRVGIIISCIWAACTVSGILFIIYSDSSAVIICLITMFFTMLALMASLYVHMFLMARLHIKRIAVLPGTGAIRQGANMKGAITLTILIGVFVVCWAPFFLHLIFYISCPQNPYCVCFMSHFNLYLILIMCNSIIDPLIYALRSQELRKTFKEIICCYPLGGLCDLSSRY
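Assay system: U2OS cells stably expressing human melanocortin 4 receptor (MC4R) / Dosing: 6.5 µM / Timing: compound 30 min, challenge 1 h, detection 1 h / Measured by: Eu-cAMP/anti-cAMP TR-FRET, emission 671 nm / Replicates: singlicate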
MIN6 prolif = induces beta-cell replication in MIN6 cells; 330,000 compounds, 0.29% hits; AID 2380; MIN6 cells proliferation, ATPlite luminescence, 48 h; cells starved in 0.2% serum; 100% = growth in 10% serum; proliferation, % at 10 µM;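 active = compounds whose signal lies at least 3.5 SD above the mean of all wells on their plate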;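 also: 0% = DMSO-treated cells in low-serum medium and 100% = 10% serum control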
TMEM16A inh = blocks the mouse calcium-activated chloride channel TMEM16A; Q8BHY3; HEK293 TMEM16A/YFP iodide influx fluorescence, ionomycin; normalized B-score (activity score, 25-100; higher = stronger inhibition) at 10 µM; 310,000 compounds, 1.2% hits;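 active = ratio plate-corrected score three or more library SD toward inhibition, starting fluorescence score within five deviations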;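 also: score derived from kinetic fluorescence span divided by baseline fluorescence per well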
TMEM16A act = activates or potentiates the mouse TMEM16A chloride channel | AID 623877 | 340,000 compounds, 0.3% hits | Q8BHY3 | HEK293 TMEM16A/YFP-H148Q/I152L, iodide quench fluorescence; hits give low values | B-score at 10 µM;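 active = fluorescence-ratio B-score plate-corrected deviation score at least 3 library SD below zero, with starting fluorescence score within 5 deviations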;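 also: channel opened by trigger with iodide after compound preincubation; score built on the fluorescence ratio of max minus min over baseline; more negative score means more quench and so TMEM16A activation or potentiation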
MC4R barr agon = activates human MC4R beta-arrestin recruitment; P32245; activation, % at 8.9 µM; 360,000 compounds, 0.98% hits; U2OS MC4R beta-arrestin complementation, luminescence; percent of melanotan II response, DMSO zero; AID 540308;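 active = activation above a per-plate cutoff, the mean activation of sample wells on that plate plus 3 SD, cut at about 8% in these data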
* = called active by the depositor; i = inactive; . = no result shown.

SMILES | m5-HT2A agonist | MC4R antagonist | MIN6 prolif | TMEM16A inh | TMEM16A act | MC4R barr agon
Cc1ccc([N+](=O)[O-])c(OCCN2C(=O)NC(C)(C)C2=O)c1 | 1.5 | -1.2 | 4.4 | i | i | -2.4
CCOc1cccc(NCc2cc3c(C(C)(C)C)nn(-c4ccccc4)c3[nH]c2=O)c1 | 6.4 | 5.1 | -4.4 | i | i | 1.5
Cc1c(-c2ccc(F)cc2)[n+](=O)c2c(n1[O-])CCCCC2 | 6.3 | 1.0 | 2.5 | i | -6.88* | -1.3
COc1ccc(Nc2nc(CC(C)=O)ns2)cc1 | -0.9 | 1.9 | -3.3 | i | -15.9* | -2.2
Cc1cccc(NC(=O)CN(C)C(=O)/C=C/c2ccccc2)c1C | 2.5 | -1.0 | 0.3 | . | i | -0.7
OCc1ccccc1OCCCOc1cccc2cccnc12 | -2.6 | 4.5 | -1.4 | i | i | 1.6
C[C@@H]1CN([C@H](C)CO)S(=O)(=O)c2ccc(C3=CCCCC3)cc2O[C@H]1CN(C)C(=O)Cc1cccnc1 | 0.9 | 7.3 | . | . | . | 2.5
CCn1nc(NC(=O)Cc2ccc(OC)cc2)c2cc3cccc(C)c3nc21 | 3.1 | 9.6 | -3.5 | i | i | 9.3*
COc1ccc(-c2ccccc2)cc1NC(=O)[C@@H]1O[C@H](CO)[C@H](O)[C@H](O)[C@H]1O | -0.8 | 1.8 | . | . | . | -2.5
CC(C)Oc1cccc(C(=O)NC(=S)Nc2ccc(Cl)c(C(=O)O)c2)c1 | -1.7 | 19.2 | -1.4 | i | i | -1.2
CN(C)c1ccc(S(=O)(=O)c2ccc(Cl)cc2)cc1 | -0.4 | -4.8 | -4.5 | i | i | 8.3*
COc1cc(C(=O)N(C)CCOc2ccccc2)ccc1OCC(=O)Nc1cccc(C(F)(F)F)c1 | -7.4 | 3.1 | -5.7 | 100* | i | -0.4
Cn1cc(C(c2ccccc2OCC(=O)O)c2cn(C)c3ccccc23)c2ccccc21 | -1.4 | 1.0 | -0.3 | 25* | i | -0.6
O=C(N/N=C/c1cn(-c2ccccc2)nc1-c1ccc2c(c1)OCCO2)c1ccncc1 | -8.6 | 4.0 | -2.1 | i | i | 6.7
CCOC(=O)c1nn(-c2ccc(C)cc2)cc1C(=O)c1ccccc1 | -1.8 | 2.5 | -3.8 | i | i | -0.5
O=C(Nc1cccnc1Cl)c1ccc(Cl)cc1 | -2.1 | 2.5 | -1.4 | i | i | -1.4
O=C(Nc1ccc(F)cc1)c1ccc2c(=O)n3c(nc2c1)CCCCC3 | -3.5 | -2.8 | -4.4 | 25* | i | -0.5
CCCCCCCCCCCCCCCC[N+](C)(C)CCN(Cc1ccc(OC)cc1)c1ncccn1 | 12.2 | 42.9* | -8.3 | i | i | 11.8*
CCOc1cc(CNCc2ccncc2)cc(Br)c1OCc1ccc(F)cc1 | -3.4 | 2.0 | -5.2 | 100* | i | 0.3
CCN(C(=O)c1cc(S(=O)(=O)N2CCOCC2)cn1C)c1cccc(C)c1 | -0.4 | 5.2 | 1.5 | 100* | i | 1.0
CC(C)NS(=O)(=O)c1ccc(NCCCn2ccnc2)c([N+](=O)[O-])c1 | 3.1 | -1.6 | -2.5 | i | i | -0.1
Cn1c(N2CCN(c3ccccn3)CC2)nc2c1c(=O)n(Cc1ccc(Cl)cc1)c(=O)n2C | -2.1 | 5.4 | -2.5 | 100* | i | -2.2
Cc1ccccc1-n1c(SCc2c(C)noc2C)nnc1-c1cccnc1 | 3.5 | 2.6 | -3.1 | i | -5.22* | -0.6
OC(CN1c2ccccc2Sc2ccccc21)Cn1nnc2ccccc21 (stereo unspecified) | 3.5 | -8.5 | -5.8 | 100* | i | 4.7
COc1ccc(C)cc1NC(=O)CN1CCN(c2ccccn2)CC1 | -8.2 | 14.3 | -3.0 | i | i | -3.2
SMILES | m5-HT2A agonist | MC4R antagonist | MIN6 prolif | TMEM16A inh | TMEM16A act | MC4R barr agon
CCN(CC)c1ccc(C(=C2C=CC(=[N+](CC)CC)C=C2)c2ccc(N(CC)CC)cc2)cc1 | 12.3 | -23.5 | . | . | -6.62* | -10.5
N#Cc1nc(Cc2cccc3ccccc23)oc1N1CCCCC1 | -5.2 | 0.2 | -0.7 | 100* | -23* | 0.2
COCCN(C(=O)COC(=O)CSc1ccccc1)c1c(N)n(Cc2ccccc2)c(=O)[nH]c1=O | 9.4 | 5.9 | -3.5 | i | i | 0.3
O=C1NC[C@@H](CCCCN2CCN(CC3CCCCC3)C(=O)C2=O)N(CCC2CCCCC2)C1=O | 10.2 | . | . | . | . | .
NC1=NC[C@H](CC2CCCCC2)N1CCc1cc(C(F)(F)F)cc(C(F)(F)F)c1 | -4.7 | 10.2 | -8.6 | i | i | 9.3*
CC(=O)Nc1ccc(/C(C)=N/NC(=O)c2ccc(COc3ccccc3Cl)o2)cc1 | -1.9 | 13.4 | 1.9 | i | i | 0.2
C=CCN1C(=O)C(CC(=O)Nc2ccc(OC)cc2)N(Cc2ccco2)C1=S (stereo unspecified) | 3.0 | 2.6 | 1.6 | i | -6.82* | -1.6
CCCc1c(C(=O)Nc2ccc(N3CCOCC3)cc2)cnn1-c1ccccc1 | -1.2 | -3.1 | -1.7 | i | i | 0.8
C(=N\Nc1cc(N2CCCCC2)ncn1)/c1ccco1 | -3.9 | -3.2 | -2.8 | i | i | -0.9
COc1ccc(-c2cc(C3CCN(c4cc(Cl)nc(N)n4)CC3)[nH]n2)cc1 | 0.0 | -3.6 | -5.5 | i | i | -0.9
CCc1c(C2(O)CCCCC2)[nH]c2cnccc12 | 0.7 | 5.4 | 0.2 | . | i | -0.8
Cc1cc(=O)n2[nH]c(-c3ccsc3-n3c(C)ccc3C)cc2n1 | 5.3 | 9.0 | -2.2 | i | i | 0.0
CCN(CC)S(=O)(=O)c1cccc(-c2nnc(SCCCC(=O)c3ccc(F)cc3)o2)c1 | 1.3 | 6.7 | -1.7 | i | -4.6* | -0.5
Cc1ccc([C@@H]2CC(=O)[C@@H]3CN(S(=O)(=O)c4ccc(C)cc4)[C@H](c4ccc(Cl)cc4)C[C@@H]3N2S(=O)(=O)c2ccc(Cl)cc2)cc1 | 1.0 | -2.0 | . | . | . | 0.6
O=C(Cn1cnc2c(NCc3ccccc3)ncnc21)N1CCN(c2ccccn2)CC1 | 3.9 | -0.1 | . | . | . | -2.7
COc1ccc(C(=O)NNC(=S)NC(=O)c2ccc(Cl)cc2)cc1 | . | . | -4.2 | 100* | i | .
CC(=O)CSc1nc(N)c(C#N)c(-c2cccs2)c1C#N | 1.5 | 3.7 | 5.2 | i | i | -0.7
CC(C)C(=O)Nc1nnc(SCC(=O)NCc2ccc3c(c2)OCO3)s1 | -4.7 | 10.5 | 0.6 | i | i | -0.3
COc1ccc(NC(=O)CCn2c(=S)[nH]c3ccccc3c2=O)cc1 | 4.9 | 8.4 | -1.4 | i | i | 8.6*
O=C(Nc1ccc(-c2nc3ccccc3o2)cc1)c1ccc(N2CCOCC2)c([N+](=O)[O-])c1 | -1.4 | 15.8 | -4.0 | 25* | i | 1.4
CSc1nnc(N2C(=O)C(O)=C(C(=O)c3ccco3)C2c2ccccc2)s1 (stereo unspecified) | 3.3 | 12.3 | -3.8 | i | -6.56* | 0.6
